According to ChEMBL document CHEMBL3046615, “Isolation of nematicidal compounds from Tagetes patula L. yellow flowers: structure-activity relationship studies against cyst nematode Heterodera zeae infective stage larvae” (2011):
The source made the active and inactive calls. No cut-off for these calls is given here.

Key:
[1] = tested on: Heterodera zeae; assay: Nematicidal activity against Heterodera zeae infective stage larvae assessed as nematode mortality at 1% under dark conditions measured 24 hr post dose by stereoscopic microscopy; type: functional
Procedure, shortened: (§1)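 Freshly hatched H. zeae second-stage juveniles, 100 per Petri plate, three replicates. Samples in MeOH, DMSO or water were tested in glass cavity blocks; petroleum ether samples were dried onto the block and larvae transferred on agar pieces. Percentages are dilutions of 30 mg/mL stocks (extracts/fractions) or 1 mg/mL stocks (pure compounds). Incubated at 28 ± 2 °C in light or dark box; mortality averaged over three replicates.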

[2] = tested on: Heterodera zeae; assay: Nematicidal activity against Heterodera zeae infective stage larvae assessed as nematode mortality at 2% under dark conditions measured 24 hr post dose by stereoscopic microscopy; type: functional; procedure, shortened: as §1
[3] = tested on: Heterodera zeae; assay: Nematicidal activity against Heterodera zeae infective stage larvae assessed as nematode mortality at 5% under dark conditions measured 24 hr post dose by stereoscopic microscopy; type: functional; procedure, shortened: as §1
[4] = tested on: Heterodera zeae; assay: Nematicidal activity against Heterodera zeae infective stage larvae assessed as nematode mortality at 0.125% under light conditions measured 48 hr post dose by stereoscopic microscopy; type: functional; procedure, shortened: as §1
[5] = tested on: Heterodera zeae; assay: Nematicidal activity against Heterodera zeae infective stage larvae assessed as nematode mortality at 0.25% under light conditions measured 48 hr post dose by stereoscopic microscopy; type: functional; procedure, shortened: as §1
[6] = tested on: Heterodera zeae; assay: Nematicidal activity against Heterodera zeae infective stage larvae assessed as nematode mortality at 0.125% under light conditions measured 24 hr post dose by stereoscopic microscopy; type: functional; procedure, shortened: as §1
[7] = tested on: Heterodera zeae; assay: Nematicidal activity against Heterodera zeae infective stage larvae assessed as nematode mortality at 0.25% under light conditions measured 24 hr post dose by stereoscopic microscopy; type: functional; procedure, shortened: as §1
[8] = tested on: Heterodera zeae; assay: Nematicidal activity against Heterodera zeae infective stage larvae assessed as nematode mortality at 0.5% under light conditions measured 24 hr post dose by stereoscopic microscopy; type: functional; procedure, shortened: as §1
[9] = tested on: Heterodera zeae; assay: Nematicidal activity against Heterodera zeae infective stage larvae assessed as nematode mortality at 1% under light conditions measured 24 hr post dose by stereoscopic microscopy; type: functional; procedure, shortened: as §1
[10] = tested on: Heterodera zeae; assay: Nematicidal activity against Heterodera zeae infective stage larvae assessed as nematode mortality at 2% under light conditions measured 24 hr post dose by stereoscopic microscopy; type: functional; procedure, shortened: as §1
[11] = tested on: Heterodera zeae; assay: Nematicidal activity against Heterodera zeae infective stage larvae assessed as nematode mortality at 5% under light conditions measured 24 hr post dose by stereoscopic microscopy; type: functional; procedure, shortened: as §1
[12] = tested on: Heterodera zeae; assay: Nematicidal activity against Heterodera zeae infective stage larvae assessed as nematode mortality at 0.125% under dark conditions measured 5 to 60 min post dose by stereoscopic microscopy; type: functional, organism-based
Procedure, shortened: (§2)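 H. zeae freshly hatched second-stage juveniles, 100 per plate, three replicates, at 28 ± 2 °C under light or in a dark box. Dilutions are % of a stock: 30 mg/mL for extracts/fractions, 1 mg/mL for pure compounds. Methanol-, DMSO- or water-soluble samples were tested in glass cavity blocks. Petroleum ether-soluble samples were air-dried in the block and covered with agar pieces bearing cultured larvae. Mortality was followed over 5–60 min; each value is the mean of three experiments.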

[13] = tested on: Heterodera zeae; assay: Nematicidal activity against Heterodera zeae infective stage larvae assessed as nematode mortality at 0.25% under dark conditions measured 5 to 60 min post dose by stereoscopic microscopy; type: functional, organism-based; procedure, shortened: as §2
[14] = tested on: Heterodera zeae; assay: Nematicidal activity against Heterodera zeae infective stage larvae assessed as nematode mortality at 0.5% under dark conditions measured 5 to 60 min post dose by stereoscopic microscopy; type: functional, organism-based; procedure, shortened: as §2
[15] = tested on: Heterodera zeae; assay: Nematicidal activity against Heterodera zeae infective stage larvae assessed as nematode mortality at 1% under dark conditions measured 5 to 60 min post dose by stereoscopic microscopy; type: functional, organism-based; procedure, shortened: as §2
[16] = tested on: Heterodera zeae; assay: Nematicidal activity against Heterodera zeae infective stage larvae assessed as nematode mortality at 2% under dark conditions measured 5 to 60 min post dose by stereoscopic microscopy; type: functional, organism-based; procedure, shortened: as §2
[17] = tested on: Heterodera zeae; assay: Nematicidal activity against Heterodera zeae infective stage larvae assessed as nematode mortality at 5% under dark conditions measured 5 to 60 min post dose by stereoscopic microscopy; type: functional, organism-based; procedure, shortened: as §2
[18] = tested on: Heterodera zeae; assay: Nematicidal activity against Heterodera zeae infective stage larvae assessed as nematode mortality at 0.125% under light conditions measured 5 to 60 min post dose by stereoscopic microscopy; type: functional, organism-based; procedure, shortened: as §2
[19] = tested on: Heterodera zeae; assay: Nematicidal activity against Heterodera zeae infective stage larvae assessed as nematode mortality at 0.25% under light conditions measured 5 to 60 min post dose by stereoscopic microscopy; type: functional, organism-based; procedure, shortened: as §2
[20] = tested on: Heterodera zeae; assay: Nematicidal activity against Heterodera zeae infective stage larvae assessed as nematode mortality at 0.5% under light conditions measured 5 to 60 min post dose by stereoscopic microscopy; type: functional, organism-based; procedure, shortened: as §2
[21] = tested on: Heterodera zeae; assay: Nematicidal activity against Heterodera zeae infective stage larvae assessed as nematode mortality at 1% under light conditions measured 5 to 60 min post dose by stereoscopic microscopy; type: functional, organism-based; procedure, shortened: as §2
[22] = tested on: Heterodera zeae; assay: Nematicidal activity against Heterodera zeae infective stage larvae assessed as nematode mortality at 2% under light conditions measured 5 to 60 min post dose by stereoscopic microscopy; type: functional, organism-based; procedure, shortened: as §2
[23] = tested on: Heterodera zeae; assay: Nematicidal activity against Heterodera zeae infective stage larvae assessed as nematode mortality at 5% under light conditions measured 5 to 60 min post dose by stereoscopic microscopy; type: functional, organism-based; procedure, shortened: as §2
[24] = tested on: Heterodera zeae; assay: Nematicidal activity against Heterodera zeae infective stage larvae assessed as nematode mortality at 0.125% under dark conditions measured 48 hr post dose by stereoscopic microscopy; type: functional; procedure, shortened: as §1
[25] = tested on: Heterodera zeae; assay: Nematicidal activity against Heterodera zeae infective stage larvae assessed as nematode mortality at 0.25% under dark conditions measured 48 hr post dose by stereoscopic microscopy; type: functional; procedure, shortened: as §1
[26] = tested on: Heterodera zeae; assay: Nematicidal activity against Heterodera zeae infective stage larvae assessed as nematode mortality at 0.125% under dark conditions measured 24 hr post dose by stereoscopic microscopy; type: functional; procedure, shortened: as §1
[27] = tested on: Heterodera zeae; assay: Nematicidal activity against Heterodera zeae infective stage larvae assessed as nematode mortality at 0.25% under dark conditions measured 24 hr post dose by stereoscopic microscopy; type: functional; procedure, shortened: as §1
[28] = tested on: Heterodera zeae; assay: Nematicidal activity against Heterodera zeae infective stage larvae assessed as nematode mortality at 0.5% under dark conditions measured 24 hr post dose by stereoscopic microscopy; type: functional; procedure, shortened: as §1

**Q.** How did the mortality [1] turn out when `CNC(=O)Oc1cccc2c1OC(C)(C)C2` [CARBOFURAN] was run?
**A.** The mortality was 100%.

**Q.** What about the mortality [2] of the same compound?
**A.** The mortality was 100%.

**Q.** And the mortality [3]?
**A.** The mortality was 100%.

**Q.** What about the mortality [4] of the same compound?
**A.** Its mortality is 100%.

**Q.** What about the mortality [5] of the same compound?
**A.** Its mortality is 100%.

**Q.** What about the mortality [6] of the same compound?
**A.** Its mortality is 40%.

**Q.** And the mortality [7]?
**A.** The mortality was 80%.

**Q.** And the mortality [8]?
**A.** The mortality was 100%.

**Q.** And the mortality [9]?
**A.** The mortality was 100%.

**Q.** What about the mortality [10] of the same compound?
**A.** The mortality was 100%.

**Q.** What about the mortality [11] of the same compound?
**A.** Its mortality is 100%.

**Q.** And the Activity [12]?
**A.** The Activity was “inactive”.

**Q.** And the Activity [13]?
**A.** The Activity was “inactive”.

**Q.** What about the Activity [14] of the same compound?
**A.** Its Activity is “inactive”.

**Q.** What about the Activity [15] of the same compound?
**A.** Its Activity is “inactive”.

**Q.** And the Activity [16]?
**A.** Its Activity is “inactive”.

**Q.** What about the Activity [17] of the same compound?
**A.** Its Activity is “inactive”.

**Q.** What about the Activity [18] of the same compound?
**A.** Its Activity is “inactive”.

**Q.** And the Activity [19]?
**A.** The Activity was “inactive”.

**Q.** What about the Activity [20] of the same compound?
**A.** Its Activity is “inactive”.

**Q.** What about the Activity [21] of the same compound?
**A.** Its Activity is “inactive”.

**Q.** What about the Activity [22] of the same compound?
**A.** The Activity was “inactive”.

**Q.** What about the Activity [23] of the same compound?
**A.** The Activity was “inactive”.

**Q.** And the mortality [24]?
**A.** Its mortality is 100%.

**Q.** And the mortality [25]?
**A.** The mortality was 100%.

**Q.** And the mortality [26]?
**A.** Its mortality is 60%.

**Q.** And the mortality [27]?
**A.** Its mortality is 80%.

**Q.** And the mortality [28]?
**A.** The mortality was 100%.
